Data: the M2OR odorant receptor database

Legend:
Conditions in all cases: stereoisomer not certain
OR6N1 (Homo sapiens) = OR6N1 (Homo sapiens) (UniProt Q8NGY5)
How it was run: (§1)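 Each receptor–molecule pair is labelled responsive or non-responsive (inactive) according to whether the original authors judged the measured signal statistically different from baseline. The data were taken from the main text and supplementary material of published papers and checked for typos and inconsistencies. Assay methods differed by source, with transient luciferase assays in mammalian cell lines being common.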

OR6N2 (Homo sapiens) = OR6N2 (Homo sapiens) (UniProt Q8NGY6)
How it was run: as §1

OR6P1 (Homo sapiens) = target: T1, OR6P1 (Homo sapiens) (UniProt Q8NGX9)
T1 sequence (whole entry): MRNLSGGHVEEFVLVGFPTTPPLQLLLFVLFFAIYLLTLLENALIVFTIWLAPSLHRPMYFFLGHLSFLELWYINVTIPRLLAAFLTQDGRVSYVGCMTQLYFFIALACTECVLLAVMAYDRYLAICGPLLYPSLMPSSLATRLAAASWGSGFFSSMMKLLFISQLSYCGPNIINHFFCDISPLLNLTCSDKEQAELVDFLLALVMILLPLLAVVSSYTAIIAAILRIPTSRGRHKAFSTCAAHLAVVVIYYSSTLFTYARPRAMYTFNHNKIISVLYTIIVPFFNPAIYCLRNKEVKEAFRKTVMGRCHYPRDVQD
How it was run: as §1

OR6Q1 (Homo sapiens) = OR6Q1 (Homo sapiens) (UniProt Q8NGQ2)
How it was run: as §1

OR6S1 (Homo sapiens) = OR6S1 (Homo sapiens) (UniProt Q8NH40)
How it was run: as §1

OR6T1 (Homo sapiens) = OR6T1 (Homo sapiens) (UniProt Q8NGN1)
How it was run: as §1

OR6V1 (Homo sapiens) = OR6V1 (Homo sapiens) (UniProt Q8N148)
How it was run: as §1

OR6M1 T276K = tested on: OR6M1 T276K
How it was run: as §1

OR6S1 T42I V156I = tested on: OR6S1 T42I V156I
How it was run: as §1

OR6T1 N2D = tested on: OR6T1 N2D
How it was run: as §1
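Further: active if original authors judged signal statistically different from baseline.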

OR6Q1 (Homo sapiens), sequence (Q8NGQ2 whole entry): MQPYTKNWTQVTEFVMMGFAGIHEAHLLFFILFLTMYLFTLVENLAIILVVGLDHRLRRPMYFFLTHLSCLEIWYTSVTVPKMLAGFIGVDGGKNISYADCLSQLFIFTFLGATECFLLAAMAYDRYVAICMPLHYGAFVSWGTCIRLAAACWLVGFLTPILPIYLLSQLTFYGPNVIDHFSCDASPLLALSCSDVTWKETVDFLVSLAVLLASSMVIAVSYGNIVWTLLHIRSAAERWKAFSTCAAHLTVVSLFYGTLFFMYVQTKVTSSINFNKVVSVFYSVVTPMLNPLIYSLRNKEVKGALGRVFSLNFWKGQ
OR6S1 (Homo sapiens), sequence (Q8NH40 whole entry): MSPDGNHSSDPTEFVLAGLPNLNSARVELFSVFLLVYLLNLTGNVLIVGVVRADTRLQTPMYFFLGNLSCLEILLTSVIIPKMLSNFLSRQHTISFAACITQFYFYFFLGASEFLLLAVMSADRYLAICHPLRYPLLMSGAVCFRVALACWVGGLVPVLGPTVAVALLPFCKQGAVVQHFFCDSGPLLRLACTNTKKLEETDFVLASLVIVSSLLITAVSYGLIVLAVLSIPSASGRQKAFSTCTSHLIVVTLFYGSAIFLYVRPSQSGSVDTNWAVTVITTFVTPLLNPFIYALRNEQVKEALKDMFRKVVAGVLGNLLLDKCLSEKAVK
OR6N2 (Homo sapiens), sequence (Q8NGY6 whole entry): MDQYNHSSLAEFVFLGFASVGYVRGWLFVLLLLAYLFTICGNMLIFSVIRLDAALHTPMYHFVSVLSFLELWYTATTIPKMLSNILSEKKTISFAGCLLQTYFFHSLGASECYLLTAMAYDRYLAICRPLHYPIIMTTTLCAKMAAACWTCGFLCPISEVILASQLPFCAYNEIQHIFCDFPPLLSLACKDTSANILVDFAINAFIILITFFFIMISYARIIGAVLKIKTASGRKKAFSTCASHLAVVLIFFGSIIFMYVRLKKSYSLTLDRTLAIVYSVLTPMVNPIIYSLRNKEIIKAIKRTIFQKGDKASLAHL
OR6V1 (Homo sapiens), sequence (Q8N148 whole entry): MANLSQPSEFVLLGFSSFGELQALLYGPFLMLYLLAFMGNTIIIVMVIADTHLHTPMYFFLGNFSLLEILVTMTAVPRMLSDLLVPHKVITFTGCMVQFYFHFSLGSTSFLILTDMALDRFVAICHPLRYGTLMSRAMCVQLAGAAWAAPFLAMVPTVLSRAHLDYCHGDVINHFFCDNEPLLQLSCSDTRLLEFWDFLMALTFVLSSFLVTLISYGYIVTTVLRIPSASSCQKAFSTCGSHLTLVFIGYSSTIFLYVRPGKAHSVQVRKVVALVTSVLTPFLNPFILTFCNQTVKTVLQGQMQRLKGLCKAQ
OR6T1 (Homo sapiens), sequence (Q8NGN1 whole entry): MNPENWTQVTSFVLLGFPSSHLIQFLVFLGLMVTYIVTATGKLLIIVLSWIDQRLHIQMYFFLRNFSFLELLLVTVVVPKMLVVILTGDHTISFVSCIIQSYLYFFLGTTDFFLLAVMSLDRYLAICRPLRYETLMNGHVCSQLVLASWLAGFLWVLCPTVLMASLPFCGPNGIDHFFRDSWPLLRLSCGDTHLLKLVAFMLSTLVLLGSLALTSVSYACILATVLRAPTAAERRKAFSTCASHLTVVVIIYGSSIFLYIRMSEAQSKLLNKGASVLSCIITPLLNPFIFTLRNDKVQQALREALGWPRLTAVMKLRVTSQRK
OR6N1 (Homo sapiens), sequence (Q8NGY5 whole entry): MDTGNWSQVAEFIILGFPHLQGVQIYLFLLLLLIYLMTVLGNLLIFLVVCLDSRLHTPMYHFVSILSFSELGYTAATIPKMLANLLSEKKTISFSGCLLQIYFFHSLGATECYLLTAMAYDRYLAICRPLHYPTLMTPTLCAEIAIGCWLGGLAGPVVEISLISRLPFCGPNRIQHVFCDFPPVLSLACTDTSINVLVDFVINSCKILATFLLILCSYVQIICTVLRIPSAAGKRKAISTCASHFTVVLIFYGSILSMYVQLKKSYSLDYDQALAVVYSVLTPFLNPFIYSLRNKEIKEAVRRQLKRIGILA
OR6M1 T276K, sequence (as listed by the source, stated change not applied): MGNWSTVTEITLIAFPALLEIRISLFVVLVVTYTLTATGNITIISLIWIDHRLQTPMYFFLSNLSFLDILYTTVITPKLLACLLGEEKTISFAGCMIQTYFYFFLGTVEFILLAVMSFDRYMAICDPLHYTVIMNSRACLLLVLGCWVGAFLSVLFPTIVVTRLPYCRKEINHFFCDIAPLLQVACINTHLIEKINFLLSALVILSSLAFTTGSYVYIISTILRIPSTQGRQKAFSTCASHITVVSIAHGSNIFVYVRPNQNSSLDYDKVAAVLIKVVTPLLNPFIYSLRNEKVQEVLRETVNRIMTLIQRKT
OR6T1 N2D, sequence (as listed by the source): as the sequence (Q8NGN1 whole entry) above, with N2D counted along it

Structure (SMILES) | odorant receptor agonist call (OR6N1 (Homo sapiens)) | odorant receptor agonist call (OR6N2 (Homo sapiens)) | odorant receptor agonist call (OR6P1 (Homo sapiens)) | odorant receptor agonist call (OR6Q1 (Homo sapiens)) | odorant receptor agonist call (OR6S1 (Homo sapiens)) | odorant receptor agonist call (OR6T1 (Homo sapiens)) | odorant receptor agonist call (OR6V1 (Homo sapiens)) | odorant receptor agonist call (OR6M1 T276K) | odorant receptor agonist call (OR6S1 T42I V156I) | odorant receptor agonist call (OR6T1 N2D)
Cc1c([N+](=O)[O-])c(C)c([N+](=O)[O-])c(C(C)(C)C)c1[N+](=O)[O-] | inactive | inactive | inactive | inactive | inactive | inactive | inactive |  |  | 
C=CCOC(=O)Cc1ccccc1 | inactive | inactive | inactive | inactive | inactive | inactive | inactive | inactive | inactive | inactive
COc1ccc(C=O)cc1 |  |  | active |  |  |  |  |  |  | 
